These results are taken from paper PMC7161550 (British Journal of Pharmacology, 2020).

What is called IC50 is the concentration that inhibits the measured activity by half.

Read-outs that look alike come from different tables or passages of the source.

For data set [1], the target named is T1, mouse liver fatty acid amide hydrolase (FAAH) (Mus musculus, UniProt O08914).
T1 sequence (O08914 1-579): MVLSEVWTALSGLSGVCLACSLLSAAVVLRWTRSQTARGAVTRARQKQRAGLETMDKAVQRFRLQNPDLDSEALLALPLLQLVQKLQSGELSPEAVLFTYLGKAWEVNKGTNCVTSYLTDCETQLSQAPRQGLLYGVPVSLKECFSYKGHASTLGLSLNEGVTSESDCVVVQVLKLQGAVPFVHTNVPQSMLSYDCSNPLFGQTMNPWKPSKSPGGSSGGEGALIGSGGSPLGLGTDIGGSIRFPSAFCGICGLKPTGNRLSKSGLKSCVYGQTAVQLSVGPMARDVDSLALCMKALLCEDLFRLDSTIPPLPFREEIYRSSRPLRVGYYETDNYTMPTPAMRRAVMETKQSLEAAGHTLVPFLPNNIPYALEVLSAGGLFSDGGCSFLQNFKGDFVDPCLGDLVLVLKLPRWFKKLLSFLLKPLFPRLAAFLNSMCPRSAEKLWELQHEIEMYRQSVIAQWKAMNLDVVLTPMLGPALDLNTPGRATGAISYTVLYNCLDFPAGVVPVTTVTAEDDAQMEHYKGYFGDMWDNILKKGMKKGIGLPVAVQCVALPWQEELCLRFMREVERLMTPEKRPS
Kind of data set: Ex vivo FAAH activity in mouse liver after oral administration. The conditions noted are these: 0.1 mg·kg^−1 p.o., 1 hr after dosing. The essentials: (§1)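 Liver and half-brain were collected into FAAH membrane buffer (3 mM MgCl2, 1 mM EDTA, 50 mM Tris HCl, pH 7.4) and stored at −20°C. Homogenates (15 μg protein brain, 5 μg liver) were pre-incubated 15 min at 37°C. AEA + 3H‑AEA + BSA was added for 10 min (brain) or 7 min (liver), then charcoal. Scintillation counting gave % remaining activity versus controls after blank subtraction.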

Data set [2] relates to 229 assays for receptors, enzymes, transporters, ion channels, hormones, growth factors and inflammatory mediators. The data set is classed as binding. The conditions noted are these: 10 and 50 μM.
Data set [3] has as its target T2, rat brain fatty acid amide hydrolase (Rattus norvegicus, UniProt P97612).
T2 sequence (P97612 1-579): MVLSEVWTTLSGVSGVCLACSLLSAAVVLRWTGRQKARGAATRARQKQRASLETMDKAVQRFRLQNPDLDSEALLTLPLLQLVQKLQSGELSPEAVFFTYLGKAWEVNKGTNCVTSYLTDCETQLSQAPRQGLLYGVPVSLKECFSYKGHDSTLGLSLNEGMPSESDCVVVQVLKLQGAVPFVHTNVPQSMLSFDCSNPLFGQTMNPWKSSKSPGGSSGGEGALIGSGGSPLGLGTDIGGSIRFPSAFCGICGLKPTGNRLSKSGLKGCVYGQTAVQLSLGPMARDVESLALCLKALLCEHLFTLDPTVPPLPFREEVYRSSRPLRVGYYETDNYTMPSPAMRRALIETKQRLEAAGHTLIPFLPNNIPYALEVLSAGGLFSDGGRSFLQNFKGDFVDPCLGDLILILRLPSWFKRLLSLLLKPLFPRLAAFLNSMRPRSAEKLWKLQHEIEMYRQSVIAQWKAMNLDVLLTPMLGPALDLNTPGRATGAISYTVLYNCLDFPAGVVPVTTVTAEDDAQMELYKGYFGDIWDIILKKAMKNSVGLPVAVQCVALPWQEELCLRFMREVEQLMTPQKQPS
As to the kind of experiment: FAAH progression curves, kinetic constants k obs and k inact/K I. The data set is classed as biochemical. The conditions noted are these: inhibition of rat brain FAAH, 37°C.

The nature of data set [4]: Protein binding to cell homogenates. The format is in vitro ADME. The conditions noted are these: 500 μg·ml^−1 of protein.
The target of data set [5] is T3, rat brain fatty acid amide hydrolase (FAAH) (Rattus norvegicus, UniProt P97612).
T3 sequence (P97612 1-579): T2 sequence (P97612 1-579)
The format is biochemical. As to conditions: read-out: IC50 [95% CI]. Summed up:
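Rat brain membranes from Wistar rats, 10 μg protein, in 1 mM EDTA, 10 mM Tris, pH 7.6. Test compound at 1 nM–10 μM, pre-incubated with enzyme 5–60 min, or reaction started with enzyme when not pre-incubated. Substrate 2 μM AEA + 5 nM 3H‑AEA + 0.1% fatty acid-free BSA, 30 min at room temperature with agitation. Charcoal stop; supernatant 3H‑ethanolamine counted. Blank and vehicle controls; IC50 from normalized variable-slope sigmoidal fit.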

Data set [6] deals with T4, fatty acid amide hydrolase (Rattus norvegicus, UniProt P97612).
T4 sequence (P97612 1-579): T2 sequence (P97612 1-579)
As to the kind of experiment: Gel‐based competitive ABPP in vitro, TAMRA‐FP probe, rat brain fractions. The data set is classed as biochemical. The conditions noted are these: 1 hr. The essentials: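 Rat brain membrane and soluble protein extracts (200 μg) were incubated 1 hr at room temperature with test compound at 1 nM–100 μM, DMSO vehicle or PMSF 3 mM. Active serine hydrolases were then labelled with TAMRA‑FP probe (2 μM final) for 1 hr at room temperature. Bands were visualized by in-gel fluorescence.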

For data set [7], the target named is T5, mouse brain fatty acid amide hydrolase (FAAH) (Mus musculus, UniProt O08914).
T5 sequence (O08914 1-579): T1 sequence (O08914 1-579)
Kind of data set: Ex vivo FAAH activity in mouse brain after oral administration. The conditions noted are these: 0.1 mg·kg^−1 p.o., 1 hr after dosing. The essentials:
as §1

Data set [8] concerns the target T6, human recombinant fatty acid amide hydrolase (FAAH) (Homo sapiens, UniProt O00519).
T6 sequence (O00519 1-579): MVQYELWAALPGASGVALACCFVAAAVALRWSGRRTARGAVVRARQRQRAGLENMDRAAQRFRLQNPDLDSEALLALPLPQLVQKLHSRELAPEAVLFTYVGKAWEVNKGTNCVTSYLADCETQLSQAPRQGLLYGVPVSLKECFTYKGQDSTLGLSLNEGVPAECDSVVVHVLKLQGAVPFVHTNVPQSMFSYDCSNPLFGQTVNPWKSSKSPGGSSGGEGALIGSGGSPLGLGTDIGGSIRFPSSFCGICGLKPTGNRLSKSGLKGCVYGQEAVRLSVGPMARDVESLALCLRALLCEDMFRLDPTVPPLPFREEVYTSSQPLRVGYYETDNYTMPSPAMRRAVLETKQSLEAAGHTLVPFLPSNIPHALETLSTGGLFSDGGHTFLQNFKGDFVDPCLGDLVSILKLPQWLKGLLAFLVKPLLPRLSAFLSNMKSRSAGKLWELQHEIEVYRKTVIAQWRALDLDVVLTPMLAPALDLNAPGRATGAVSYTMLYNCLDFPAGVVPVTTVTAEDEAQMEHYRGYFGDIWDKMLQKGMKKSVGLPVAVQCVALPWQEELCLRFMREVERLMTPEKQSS
Kind of data set: FAAH activity in intact COS‐hFAAH cells. The format is cell-based. As to conditions: for IC50: read-out: IC50 [95% CI].

Data set [9] has as its system brain fatty acid amides (AEA, PEA, OEA). Kind of data set: Fatty acid amides. The data set is classed as in vivo. As to conditions: mouse brain, 8 hr. The essentials:
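Frozen brains were thawed at 4°C and weighed. Each sample was extracted with chloroform:MeOH (2:1) plus 0.1 M phosphate buffer, pH 5.6. Deuterated internal standards were spiked in: AEA‑d8, PEA‑d4 and OEA‑d2 for the fatty acid amides, and 2‑AG‑d8 for 2‑AG.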

The subject of a further data set is COS‐hFAAH cells. As to the kind of experiment: Quantification of compounds in COS‐hFAAH supernatant, cell lysates and medium. The data set is classed as in vitro ADME. The conditions noted are these: 1, 3 and 24 hr.
Data set [10] is classed as in vivo. The conditions noted are these: rat, after BIA 10‐2474 10 mg·kg^−1 p.o.

For the molecule `O=C(Nc1cnccc1Cl)N1CCN(Cc2ccc3c(c2)OC(F)(F)O3)CC1` [JNJ‐42165279], the “inhibition of liver FAAH” value in [1] is on record as 25.5%. Moreover, the “off‐target activity at the sites studied” value in data set [2] was “some weak activity at just seven sites”. The “k inact/K I” value in [3] is on record as 5,092 M·s^−1. Moreover, the “mean % free fraction ± SD” value in data set [4] was 64.3 ± 4.0%. Further, the IC50 in data set [5] (pre‐incubation 0 min) was 472 nM; in data set [5] (pre‐incubation 5 min), 365 nM; in data set [5] (pre‐incubation 15 min), 272 nM; in [5] (pre‐incubation 30 min), 221 nM; in [5] (pre‐incubation 45 min), 161 nM; in data set [5] (pre‐incubation 60 min), 94.3 nM. Moreover, the IC50 in data set [8] (incubation 1 hr) was 26.2 nM; in data set [8] (incubation 3 hr), 25.1 nM; in data set [8] (incubation 24 hr) it was 41.5 nM. In addition, the “concentration that completely inhibited the band corresponding to the MW of FAAH” value in [6] amounted to 10 µM. Also, the “inhibition of brain FAAH” value in data set [7] was 19.2%. Moreover, in data set [8] (1‐ and 3‐hr periods), the “inhibition level above 30 nM” value was “around 50%”. Besides, the AEA is given as 89.0 ± 20.6 % of control in [9] (1 mg·kg^−1 p.o.), 83.6 ± 9.1 % of control in data set [9] (3 mg·kg^−1 p.o.), 86.5 ± 4.8 % of control in data set [9] (10 mg·kg^−1 p.o.) and 95.5 ± 2.5 % of control in [9] (30 mg·kg^−1 p.o.). The OEA in data set [9] (1 mg·kg^−1 p.o.) is on record as 114.9 ± 13.36 % of control; in [9] (3 mg·kg^−1 p.o.) it was 121.7 ± 10.2 % of control; in [9] (10 mg·kg^−1 p.o.) it was 147.3 ± 13.8 % of control; in data set [9] (30 mg·kg^−1 p.o.), 234.9 ± 46.8 % of control. Further, the PEA in data set [9] (1 mg·kg^−1 p.o.) is reported as 123.4 ± 11.2 % of control; in data set [9] (3 mg·kg^−1 p.o.) it was 138.3 ± 19.4 % of control; in [9] (10 mg·kg^−1 p.o.), 205.6 ± 37.0 % of control; in data set [9] (30 mg·kg^−1 p.o.), 382.2 ± 103.5 % of control. Also, the “detection in cell lysates” value in the data set on COS‐hFAAH cells is on record as “undetectable”. Besides, the “stability in cellular media over time” value with COS‐hFAAH cells is given as “stable”.
Regarding `CN(C(=O)n1cnc(-c2cccnc2)c1)[C@H]1CC[C@H](O)CC1` [BIA 10‐2631, N‐((1R,4R)‐4‐hydroxycyclohexyl)‐N‐methyl‐4‐(pyridin‐3‐yl)‐1H‐imidazole‐1‐carboxamide], the “brain levels at all time points measured” value in data set [10] is given as “below the limit of quantification”.
For `CN(C(=O)n1cnc(-c2ccc[n+]([O-])c2)c1)[C@H]1CC[C@H](O)CC1` [BIA 10‐2639, 3‐(1‐(((1R,4R)‐4‐hydroxycyclohexyl)(methyl)carbamoyl)‐1H‐imidazol‐4‐yl)pyridine 1‐oxide], the “brain levels at all time points measured” value in data set [10] is listed as “below the limit of quantification”.
